M5 PAM – positive allosteric modulators of human muscarinic M5 receptor | P08912 | CHO-K1 hM5, Fluo-8 calcium, ACh EC20 PAM; 0% = ACh EC20, 100% = ACh EC100 | activation, % at 3 µM | 360,000 compounds, 0.3% hits;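 active = activation above the run cutoff, the mean activation of all test compounds plus 3 SD, cut at about 18% in these data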
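Assay system: CHO-K1 hM5 cells / Incubation: Fluo-8 loading 80 min at 37 °C plus 30 min room temperature / Technique: Fluo-8 calcium dye fluorescence, kinetic read / Repeats: single replicate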
CHRM4 agonist – CHRM4 agonism in calcium assay. CHO-K1 hM4/Gqi5, Fluo-8 calcium fluorescence; vehicle 0%, full acetylcholine response 100%. AID 624127. activation, % at 3 µM. P08173. 360,000 compounds, 0.14% hits;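 active = activation above the run mean over all test wells plus 3 SD, cut at about 32% in these data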;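 also: peak over basal fluorescence ratio per well then scaled between controls; 0% = DMSO wells and 100% = acetylcholine at EC100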
Target sequence (P08173 whole entry, looked up): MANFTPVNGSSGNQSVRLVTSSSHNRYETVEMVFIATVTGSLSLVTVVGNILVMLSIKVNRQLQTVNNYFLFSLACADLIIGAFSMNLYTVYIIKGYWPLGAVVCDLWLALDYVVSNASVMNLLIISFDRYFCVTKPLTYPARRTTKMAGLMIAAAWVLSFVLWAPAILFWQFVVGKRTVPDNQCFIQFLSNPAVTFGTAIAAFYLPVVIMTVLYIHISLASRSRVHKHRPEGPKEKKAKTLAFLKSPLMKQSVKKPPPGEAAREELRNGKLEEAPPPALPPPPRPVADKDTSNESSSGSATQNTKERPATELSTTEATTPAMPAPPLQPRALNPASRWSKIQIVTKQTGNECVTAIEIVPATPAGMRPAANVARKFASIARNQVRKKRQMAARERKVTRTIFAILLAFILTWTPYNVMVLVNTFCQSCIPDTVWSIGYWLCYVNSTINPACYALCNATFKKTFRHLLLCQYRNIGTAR
CHRM4 antagonist – antagonists of human muscarinic M4 receptor (CHRM4) | P08173 | CHO-hM4 cells, ACh EC80, Fluo-8 calcium fluorescence | inhibition, % at 3 µM | 360,000 compounds, 0.73% hits | AID 624125;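 active = inhibition above its plate's cutoff, the mean inhibition of sample wells plus 3 SD, cut at about 27% in these data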;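 also: 0% = acetylcholine EC80 with DMSO and 100% = DMSO without agonist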
CHRM5 antagonist – antagonists of human muscarinic M5 receptor (CHRM5). P08912. inhibition, % at 3 µM. 360,000 compounds, 0.59% hits. AID 624040. CHO-hM5 cells, Fluo-8 calcium fluorescence, ACh EC80;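 active = inhibition above a per-plate cutoff, the mean of that plate's test compounds plus 3 SD, cut at about 27% in these data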;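 also: 0% = acetylcholine EC80 with DMSO and 100% = DMSO without agonist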
M4 PAM – potentiates acetylcholine response at human M4 receptor; P08173; 360,000 compounds, 0.4% hits; AID 624126; activation, % at 3 µM; CHO-K1 hM4/Gqi5, Fluo-8 calcium fluorescence, ACh EC20; 0% = ACh EC20, 100% = maximal ACh;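 active = activation above its plate's cutoff, the mean activation of sample wells plus 3 SD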
M5 ag – CHRM5 agonism in calcium assay. AID 624037. activation, % at 3 µM. 360,000 compounds, 0.19% hits. CHO-K1 hM5 cells, Fluo-8 calcium fluorescence; 0% DMSO wells, 100% maximal acetylcholine response;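 active = activation above the run's mean over test compounds plus 3 SD, cut at about 23% in these data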;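 also: signal is peak over basal fluorescence ratio across the kinetic read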
Starred values were filed as active, the others as inactive. Most compounds without a hit are left out; they make up all but 1.8% or so of the library.

SMILES	M5 PAM	CHRM4 agonist	CHRM4 antagonist	CHRM5 antagonist	M4 PAM	M5 ag
CC(C)n1nc(C(=O)OCC(=O)N2CC(=O)Nc3ccccc32)c2ccccc2c1=O	2.5	1.8	-16.9	1.6	19.6*	3.5
N#C/C(=C/c1ccc(N2CCOCC2)o1)C(=O)Nc1ccccc1	-20.8	53.7*	13.2	27.3*	-16.4	42.6*
COC(=O)c1ccccc1NC(=O)CCn1c(=O)oc2ccccc21	-0.7	1.8	-1.9	5.1	1.0	-2.6
COc1ccc(Cc2nnc(SCC(=O)Nc3ccc(C)cc3)n(N)c2=O)cc1	-33.3	3.9	-12.4	101.1*	4.6	-10.3
OC(CNCC1(N2CCCCC2)CCCCC1)COc1ccc(Cl)cc1Cl (stereo unspecified)	25.8*	4.6	-7.9	-8.3	-3.4	-13.9
CCCN1C(=O)S/C(=C/c2ccc(N3CCOCC3)o2)C1=O	1.5	2.5	31.1*	8.9	-1.2	4.2
NC(=O)CCCn1c(C(=O)c2cc(Cl)c(N)c(Cl)c2)c2ccc(C(F)(F)F)cc2[n+]1[O-]	-2.0	7.1	-9.0	12.0	8.9	2.6
CCCCn1c(N)c(N(CC(C)C)C(=O)C2CCN(S(=O)(=O)c3ccccc3)CC2)c(=O)[nH]c1=O	3.1	0.2	10.5	1.0	2.6	0.1
CSCc1c(C(=O)NCCc2ccccn2)oc2ccccc12	-3.0	2.3	-3.9	-3.6	-0.7	-1.7
CCCCCNC(=O)C(c1cc2ccccc2o1)n1c(=O)c(-c2ccco2)nc2ccccc21 (stereo unspecified)	7.8	0.5	-10.9	-9.9	27.0*	0.3
O=C(O)c1cccc(Nc2nc3ccccc3nc2NS(=O)(=O)c2cccs2)c1	-0.1	1.1	-23.9	-8.4	18.1*	-0.9
COc1ccc(NC(=O)CN(C)C(=O)c2cc(-c3ccncc3)nc3ccccc23)cc1	-8.9	18.0	6.9	23.5	-9.8	0.6
CC(C)N1CN(c2ccccc2)C(=S)N(c2ccccc2)C1	2.1	0.2	-16.5	-0.8	18.0*	8.2
CCN(CC)CCNC(=O)c1ccc(NC(=O)c2cccc(S(=O)(=O)N(C)C3CCCCC3)c2)cc1	-40.3	0.6	98.2*	97.9*	-15.6	-9.8
Cn1ccnc1C1CCCCN1Cc1nc(Cc2cccc(C(F)(F)F)c2)no1 (stereo unspecified)	-15.5	2.8	38.6*	-4.7	-21.3	-11.3
N#C/C(=C\Nc1ccc2cn[nH]c2c1)c1nc(-c2ccccc2)cs1	-3.1	1.1	-2.8	3.5	2.8	1.0
CCCNC(=O)C1(C)CCN(C(=O)COc2ccc(Cl)cc2Cl)C1 (stereo unspecified)	3.4	1.5	-15.9	1.8	2.3	-2.5
C/C(Nc1ccc(Cl)c(Cl)c1)=C1/CCOC1=O	-0.7	2.5	-13.2	0.8	6.3	-0.5
CCOc1ccccc1NC(=O)C1CC(=O)n2ncnc2N1 (stereo unspecified)	-6.1	1.7	28.2*	6.4	18.0	-3.3
CCCCCCn1cc(C(=O)OCC)c(=O)c2cc(F)c(F)cc21	15.8	-0.8	15.4	-2.1	38.3*	-0.3
O=C(NC(=S)Nc1ccccc1O)c1ccccc1Cl	2.3	2.5	4.1	1.0	-1.0	-2.9
CCCNC(=O)C12CCC(C)(c3nc4cc(C)c(C)cc4nc31)C2(C)C (stereo unspecified)	25.5*	-1.1	-26.2	-3.3	22.6*	12.5
O=C(Nc1ccc2c(c1)OCO2)Nc1ccc(Br)cn1	-3.0	5.8	4.4	8.6	41.3*	0.9
Cc1ccccc1Sc1ccc(N)cn1	-7.6	4.0	33.3*	23.2	-15.1	-3.5
COc1ccccc1N1CCN(C(=O)c2ccc3noc(-c4ccccc4)c3c2)CC1	-13.4	7.7	-22.8	4.5	-0.5	24.9*
SMILES	M5 PAM	CHRM4 agonist	CHRM4 antagonist	CHRM5 antagonist	M4 PAM	M5 ag
O=C(O)C(C1CCCCC1)C1(O)CCCC1 (stereo unspecified)	0.5	4.2	-4.8	14.7	8.9	-1.9
CCNC(=O)C1(C)CCCN(Cc2ccc3ccccc3c2Br)C1 (stereo unspecified)	-3.6	1.4	34.9*	7.8	-11.6	-2.5
COc1ccccc1-c1sc2cc3c(cc2c1-c1ccc(OCCN2CCCCC2)cc1)OCO3	-12.3	6.8	34.8*	6.8	0.1	-5.5
OCCN1CCN(C2CCC(c3ccc(F)cc3)c3ccc(F)cc32)CC1 (stereo unspecified)	-9.4	6.0	10.7	18.8	-10.0	-6.4
O=C1Nc2ccccc2-n2nnnc2C1N1CCN(c2ccc(C(F)(F)F)cn2)CC1 (stereo unspecified)	-1.2	8.0	-10.7	-5.2	13.0	11.2
O=[N+]([O-])c1ccc(OCc2n[nH]c(=S)n2-c2ccccc2)cc1	4.4	0.6	-1.4	-2.6	5.1	1.3
CN1CCN(S(=O)(=O)c2ccc(NC(=O)c3ccccc3Cl)cc2)CC1	-3.8	0.7	2.4	6.6	-3.6	-4.4
CCOC(=O)c1ccc(NC(=O)CN2C(=O)CN(C(C)=O)C2=S)cc1	-1.5	1.5	-0.1	-4.0	-6.8	3.2
CC(C)(C)c1ccc(-n2ncc3c2CCCC3NC(=O)C2(C(N)=O)CC2)cc1 (stereo unspecified)	-12.6	11.8	16.4	27.9*	-3.6	3.0
O=C(c1noc2c1CCCC2)N1CCN(c2ccc(F)cc2)CC1	3.1	3.1	29.1*	-0.8	3.1	2.2
O=C(NNC(=O)C1CCN(S(=O)(=O)c2cccc(C(F)(F)F)c2)CC1)C1CC1	-3.8	1.2	-4.5	-3.4	5.1	-4.1
O=C(Nc1ccc(Nc2ccccc2)cc1)c1ccc(Br)cc1	-3.5	0.5	6.6	3.3	2.1	0.7
CN1C(=O)S/C(=C\c2ccc(-n3cncn3)cc2)C1=O	21.0*	1.6	-4.9	-13.4	4.1	3.7
Cc1noc(C)c1-c1ccc(C(=O)NCCc2ccccc2)c2occc12	-4.3	3.1	1.9	2.9	-7.2	-0.9
O=c1[nH]c2cc(F)ccc2c2ccc(F)cc12	19.1*	0.8	-13.2	-9.4	-2.0	-2.4
CCOC(=O)c1c(NC(=O)CN2CCN(C(=O)C3CCCO3)CC2)sc(C)c1C (stereo unspecified)	3.6	2.4	-6.6	-0.4	0.2	0.8
COCCNC(=O)c1cc(-c2ccccc2)sc1N	0.6	3.6	4.0	8.3	-0.3	2.7
Cc1ccnc(NS(=O)(=O)c2ccc(NC(=O)c3ccc(S(=O)(=O)N4CCCC4)cc3)cc2)n1	19.4*	0.2	-3.9	-14.5	3.7	0.6
O=C(c1cccs1)n1cc(C(=S)N2CCOCC2)c2ccccc21	-2.5	0.7	7.4	3.1	-5.2	-3.2
Cc1cc(C)cc(NC(=O)C(OC(=O)c2ccc(NC(=O)CC#N)cc2)c2ccccc2)c1 (stereo unspecified)	-0.8	0.0	-5.2	-1.6	-2.3	-1.1
